Laboratory results from publication PMC9977181 (Science Advances, 2023).
One block for each compound: values may come before it.

Assays:
ATM [1] = target: T1, ATM (Homo sapiens, UniProt Q13315); test: ATM-SPARK reporter imaging in living HEK293 cells, ATM activated by etoposide; assay type: cell-based
ATM [2] = target: T1, ATM; test: ATM-SPARK ATM activity in HeLa or T98G cancer cells preincubated with inhibitor; assay type: cell-based; details: HeLa and T98G cells, ATM activated using etoposide
HeLa cells = test: HeLa cell growth assay; assay type: cell-based, human
ATM [3] = target: T1, ATM; test: Western blot of phosphorylated ATM; assay type: cell-based
Outline: (§1)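 HEK293 cells were pretreated 1 h with a test compound titration starting at 1 μM, then given NCS (500 ng/ml) for 1 h. Lysates were resolved on 4–12% bis-tris gels, probed with primary antibodies (1:1000) and HRP secondaries, and detected by ECL on film. The phospho/total band ratio was normalized to DMSO-treated cells. IC50 was obtained by nonlinear fit.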

ATR = ATR (Homo sapiens, UniProt Q13535); test: Western blot of phosphorylated ATR; assay type: cell-based; details: HEK293 cells, NCS-induced DNA damage
Outline: as §1

[4] = tested on: ATM-deficient MDA-MB-231 cells; test: Growth inhibition with NCS in ATM-deficient MDA-MB-231 cells; assay type: cell-based, human; details: ATM-deficient cell line
DNA-PK = DNA-PK (Homo sapiens, UniProt P78527); test: Western blot of phosphorylated DNA-PK; assay type: cell-based; details: HEK293 cells, NCS-induced DNA damage
Outline: as §1

ATM [5] = target: T1, ATM; assay type: cell-based; details: HEK293 cells preincubated with NCS
ATM [6] = target: T1, ATM; test: ATM-SPARK activation by DNA-damaging drugs in U87 cells; assay type: cell-based

T1 sequence (Q13315 whole entry): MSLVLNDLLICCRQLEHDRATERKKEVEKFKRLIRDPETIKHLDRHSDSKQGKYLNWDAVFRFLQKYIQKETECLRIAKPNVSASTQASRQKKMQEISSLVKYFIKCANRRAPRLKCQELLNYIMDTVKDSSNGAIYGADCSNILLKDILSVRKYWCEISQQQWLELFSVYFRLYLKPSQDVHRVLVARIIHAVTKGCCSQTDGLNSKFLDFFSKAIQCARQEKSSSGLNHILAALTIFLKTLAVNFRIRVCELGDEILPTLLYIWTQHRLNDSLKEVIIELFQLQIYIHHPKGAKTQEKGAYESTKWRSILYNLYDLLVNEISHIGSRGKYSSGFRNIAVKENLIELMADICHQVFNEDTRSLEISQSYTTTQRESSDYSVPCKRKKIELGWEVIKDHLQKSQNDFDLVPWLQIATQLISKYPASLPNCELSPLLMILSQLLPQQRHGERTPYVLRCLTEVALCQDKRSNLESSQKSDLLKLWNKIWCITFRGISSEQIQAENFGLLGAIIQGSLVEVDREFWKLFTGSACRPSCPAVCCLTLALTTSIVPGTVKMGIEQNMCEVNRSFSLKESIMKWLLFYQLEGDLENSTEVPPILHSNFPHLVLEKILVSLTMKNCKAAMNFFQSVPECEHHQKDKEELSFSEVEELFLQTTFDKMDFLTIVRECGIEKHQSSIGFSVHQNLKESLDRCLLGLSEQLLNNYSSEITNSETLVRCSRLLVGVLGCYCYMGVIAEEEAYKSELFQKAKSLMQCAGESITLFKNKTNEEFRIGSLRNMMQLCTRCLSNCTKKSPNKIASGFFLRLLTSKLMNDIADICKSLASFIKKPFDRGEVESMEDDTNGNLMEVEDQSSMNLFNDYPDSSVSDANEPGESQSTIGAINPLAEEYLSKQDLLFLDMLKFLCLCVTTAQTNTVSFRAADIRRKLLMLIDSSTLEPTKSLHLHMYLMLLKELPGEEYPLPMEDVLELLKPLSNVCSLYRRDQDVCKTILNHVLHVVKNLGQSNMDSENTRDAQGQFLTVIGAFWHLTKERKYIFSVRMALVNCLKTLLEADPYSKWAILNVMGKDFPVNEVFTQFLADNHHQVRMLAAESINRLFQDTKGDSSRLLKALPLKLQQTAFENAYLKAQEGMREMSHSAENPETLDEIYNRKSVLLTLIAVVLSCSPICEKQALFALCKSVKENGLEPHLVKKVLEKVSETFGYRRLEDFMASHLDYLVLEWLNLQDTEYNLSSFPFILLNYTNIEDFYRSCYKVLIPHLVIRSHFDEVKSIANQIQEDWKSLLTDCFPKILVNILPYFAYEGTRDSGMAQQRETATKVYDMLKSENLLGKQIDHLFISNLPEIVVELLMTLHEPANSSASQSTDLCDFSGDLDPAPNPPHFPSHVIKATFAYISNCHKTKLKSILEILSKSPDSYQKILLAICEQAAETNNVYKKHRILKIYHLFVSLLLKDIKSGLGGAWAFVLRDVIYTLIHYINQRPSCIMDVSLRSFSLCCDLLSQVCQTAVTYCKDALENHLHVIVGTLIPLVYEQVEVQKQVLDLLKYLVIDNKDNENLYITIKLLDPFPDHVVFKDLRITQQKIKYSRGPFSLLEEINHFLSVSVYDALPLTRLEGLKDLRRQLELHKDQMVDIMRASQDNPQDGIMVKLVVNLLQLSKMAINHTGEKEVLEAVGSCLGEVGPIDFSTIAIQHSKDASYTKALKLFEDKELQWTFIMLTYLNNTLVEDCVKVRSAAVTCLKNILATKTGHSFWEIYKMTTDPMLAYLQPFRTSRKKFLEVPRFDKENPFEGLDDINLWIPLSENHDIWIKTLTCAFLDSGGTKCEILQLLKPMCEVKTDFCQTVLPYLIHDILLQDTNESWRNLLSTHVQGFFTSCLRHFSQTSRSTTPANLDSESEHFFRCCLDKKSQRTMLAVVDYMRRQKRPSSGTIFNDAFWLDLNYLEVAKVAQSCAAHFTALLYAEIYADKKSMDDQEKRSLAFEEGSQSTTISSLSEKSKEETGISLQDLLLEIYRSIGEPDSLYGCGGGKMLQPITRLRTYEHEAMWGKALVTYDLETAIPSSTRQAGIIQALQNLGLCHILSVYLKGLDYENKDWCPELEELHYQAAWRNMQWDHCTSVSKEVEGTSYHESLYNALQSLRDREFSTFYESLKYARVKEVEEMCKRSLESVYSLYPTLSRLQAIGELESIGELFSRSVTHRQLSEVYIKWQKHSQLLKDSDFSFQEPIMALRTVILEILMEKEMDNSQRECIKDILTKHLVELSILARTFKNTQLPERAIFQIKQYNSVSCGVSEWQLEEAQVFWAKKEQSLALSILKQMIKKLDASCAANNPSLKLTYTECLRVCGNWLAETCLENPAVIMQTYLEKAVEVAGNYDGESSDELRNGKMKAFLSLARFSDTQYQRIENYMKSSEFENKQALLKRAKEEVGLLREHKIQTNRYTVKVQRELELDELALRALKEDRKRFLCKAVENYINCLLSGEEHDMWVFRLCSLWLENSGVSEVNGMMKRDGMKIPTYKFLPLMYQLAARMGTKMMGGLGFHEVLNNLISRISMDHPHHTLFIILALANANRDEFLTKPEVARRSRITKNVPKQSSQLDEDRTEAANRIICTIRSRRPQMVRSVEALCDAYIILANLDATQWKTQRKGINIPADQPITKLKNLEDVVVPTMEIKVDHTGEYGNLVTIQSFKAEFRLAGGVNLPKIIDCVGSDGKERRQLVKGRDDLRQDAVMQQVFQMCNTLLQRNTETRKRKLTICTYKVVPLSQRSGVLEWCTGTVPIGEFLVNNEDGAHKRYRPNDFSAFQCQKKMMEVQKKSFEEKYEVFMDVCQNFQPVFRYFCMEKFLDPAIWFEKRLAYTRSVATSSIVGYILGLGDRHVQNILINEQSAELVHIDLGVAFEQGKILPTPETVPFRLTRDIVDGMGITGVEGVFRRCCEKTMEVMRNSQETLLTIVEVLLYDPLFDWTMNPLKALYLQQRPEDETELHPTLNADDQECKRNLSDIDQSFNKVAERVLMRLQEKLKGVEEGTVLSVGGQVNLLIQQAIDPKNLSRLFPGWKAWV

ATM activity in inhibitor-incubated cells (ATM-SPARK signal), screening (ATM [1]; 1 μM compound): blocked ATM
Compound: O=C1NC(=O)/C(=C\c2ccc3nccnc3c2)S1 [AS605240]

activity against ATM in cancer cells (ATM-SPARK) (ATM [2]): potent activity against ATM
IC50 (ATM [3]): 3.1 ± 0.8 nM
Compound: COc1ccc(-c2ccc3ncc4c(c3c2)n(-c2ccc(N3CCNCC3)c(C(F)(F)F)c2)c(=O)n4C)cn1 [BGT226]
sensitization of growth inhibition in response to NCS treatment (HeLa cells; NCS + 4 nM or 11 nM inhibitor (fig. S26)): sensitizes
inhibition of ATR (pATR 1989 Western blot) (ATR): no inhibitory activity
effect in growth inhibition when combined with NCS [4]: lost
fold lower activity against DNA-PK than against ATM (DNA-PK): 30 fold

The next lines start with the compound.

Compound: O=c1cc(-c2cccc3c2Sc2ccccc2S3)oc(N2CCOCC2)c1 [KU-55933]
half-time of ATM-SPARK droplet disassembly (ATM [5]): ~ 1.5 min
time to disassembly of ATM-SPARK reporter droplets after inhibitor addition (ATM [5]): ≤ 4 min

Compound: CN1CCN(c2ccc(-n3cc(-c4ccncc4OCC4CCNCC4)cn3)cc2)CC1 [MELK-8A]
inhibitory activity against ATM (ATM-SPARK signal) (ATM [1]): no activity against ATM

Compound: CC[C@@]1(O)C(=O)OCc2c1cc1n(c2=O)Cc2cc3ccccc3nc2-1 [camptothecin]
activation of ATM (ATM-SPARK signal) (ATM [6]): failed to activate ATM

Compound: neocarzinostatin [NCS]
inhibition of cancer cell proliferation by NCS itself (HeLa cells; NCS 180 ng/ml, 3 days): ~ 35%
